FXIIa inh = inhibitors of human coagulation factor XIIa | P00748 | purified FXIIa, Boc-QGR-AMC fluorogenic substrate, 2 h | inhibition, % at 5 µM | hit rate 0.3% among 220,000 | AID 800; in the data active = inhibition above about 40%
FXIa inh = blocks human coagulation factor XIa protease activity | P03951 | purified FXIa, Boc-Glu-Ala-Arg-AMC fluorogenic substrate | inhibition, % at 5 µM | hit rate 0.14% among 220,000;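 active = inhibition of at least 40%; inactive = inhibition below 40%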;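 note: fluorescence of freed AMC excited at 355 nm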
Wee1 stabilizer = inhibitors of human Wee1 degradation | reporter increase, % at 5 µM | HeLa Luc-Wee1K328M stability, luciferase luminescence; 100% = proteasome inhibitor MG132 effect | hit rate 1.2% among 220,000;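 active = activation above the mean of all tested compounds plus 3 SD, set per screening run, cut at about 8.8% in these data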;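 note: cells exposed to compound for 20 h before luminescence read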
hK5 inh = blocks human kallikrein 5 protease activity; inhibition, % at 5 µM; recombinant hK5, fluorogenic AMC substrate cleavage; hit rate 0.59% among 210,000; Q9Y337;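 active = inhibition of 40% or more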
Target sequence (Q9Y337 67-293 limits assumed): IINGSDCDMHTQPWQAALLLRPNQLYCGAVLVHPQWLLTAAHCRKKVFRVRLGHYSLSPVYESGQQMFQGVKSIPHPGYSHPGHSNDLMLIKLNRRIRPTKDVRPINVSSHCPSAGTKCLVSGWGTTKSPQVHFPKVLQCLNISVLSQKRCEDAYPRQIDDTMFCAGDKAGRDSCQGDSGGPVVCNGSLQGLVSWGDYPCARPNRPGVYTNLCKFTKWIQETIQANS
Thrombin inh = blocks human thrombin protease activity. alpha-thrombin, Boc-VPR-AMC fluorogenic substrate cleavage. inhibition, % at 5 µM. AID 1046. hit rate 0.26% among 220,000. P00734;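 active = inhibition at or above 40%; inactive = inhibition below 40%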
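Material: human alpha-thrombin protein; Also added: Boc-VPR-AMC substrate, 15 µM final; Timing: enzyme reaction carried out at room temperature; Signal: fluorescence, ex 355 nm, em 460 nm; Measure: % inhibition of thrombin; Controls: enzyme without compound as high, wells lacking enzyme as low.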
Each line names hits and unclear results; the compound was inactive in the other large screens. An excerpt weighted towards active compounds, which were near 2.2% of everything screened.

CCc1ccccc1NCC(=O)Nc1ccc(Cl)c(C(F)(F)F)c1	none
O=C(CSc1nnnn1C1CCCCC1)NCc1cccs1	Wee1 stabilizer 11
COC(=O)c1ccc(NC(=O)CCNS(=O)(=O)c2cccc3nonc23)cc1	Wee1 stabilizer 9.1
CN=C1NN=C(c2cc(C)n(-c3ccc(Cl)cc3)c2C)CS1	none
CCCC1=NCCn2cccc21	none
CN1C(=C2C(=O)OC(C)(C)OC2=O)Sc2ccccc21	Wee1 stabilizer 8.8
CCn1nc(C)c(CNC(=O)c2cc(COc3ccc(F)cc3Cl)on2)c1C	FXIIa inh 43.1
CCc1ccc(NC(=O)c2ccc3ncsc3c2)cc1	hK5 inh 40.0
CCOC(=O)N1CCN(C(=O)c2cccn3c(=O)c4sccc4nc23)CC1	Wee1 stabilizer 10.2
Cc1cccc2c1N(C)C(=O)C2=O	none
CN1CCN(c2ccc(S(=O)(=O)N3CCCCC3)cn2)CC1	none
N#C/C(C(=O)NCc1ccco1)=C1/SC(Cc2ccc(Cl)cc2)C(=O)N1c1ccccc1 (stereo not given)	none
COC(=O)Nc1ccc(S(=O)(=O)N2CCCC(C(=O)N3CC(C)OC(C)C3)C2)cc1 (stereo not given)	none (no result: hK5 inh)
CCn1c(SCC(=O)Nc2cccnc2Cl)nnc1-c1ccccc1	FXIIa inh 106, hK5 inh 62
Cc1occc1C(=O)Nc1cccc(C(=O)O)c1	none
O=C(Nc1ccc2c(c1)S(=O)(=O)N=C1CCCCCN12)c1ccccc1Cl	none
O=C(CN1C(=O)/C(=C\c2cccc(Cl)c2)Oc2ccccc21)N1CCN(c2ccccn2)CC1	none
COc1c2ccoc2nc2c(OC)c(OCC(OC(C)=O)C(C)(C)O)ccc12 (stereo not given)	none
COc1ccc(/C(C)=N/NC(=O)CNC(=O)/C=C\c2ccco2)cc1	none
CC(=O)NC(Cc1ccc(F)cc1)C(=O)NC1CCN(c2ncccc2[N+](=O)[O-])CC1 (stereo not given)	none (no result: FXIIa inh)
O=C(/C=C/c1ccc(Cl)c([N+](=O)[O-])c1)Nc1ccc(N2CCCC2)cc1	none
CC(C)NC(=O)c1ccccc1NC(=O)C(C)Oc1ccccc1 (stereo not given)	none
CN(C)c1ccc(C(=O)/C=C/c2ccco2)cc1	Wee1 stabilizer 9.4
O=C(Nc1ccccc1N1CCOCC1)c1ccc2c(c1)OCO2	none
CC/C(=N\NC(=O)CSc1ncccn1)c1ccc2c(c1)OCCO2	none
O=C(/C=C/c1ccco1)c1ccc(O)cc1	none
COc1cccc(NC(C(=O)Nc2cccc(C(C)=O)c2)c2ccccc2)c1 (stereo not given)	FXIIa inh 54
Cc1sc2nc(N)sc2c1C	hK5 inh 63
COCCCNC(=O)CN(c1cc(C(F)(F)F)ccc1Cl)S(C)(=O)=O	Wee1 stabilizer 10
CNC(=O)c1ccc(-c2nc(-c3ccccc3)cs2)cc1	none
O=C(Nc1ccc(SC(F)F)cc1)c1ccccc1F	hK5 inh 43
CC1CCN(S(=O)(=O)c2ccc3nc(-c4ccccn4)cc(C(=O)NCCN(C)Cc4ccccc4)c3c2)CC1	FXIIa inh 66
COc1ccc(C2C3C(=O)N(Cc4ccccc4)C(=O)C3ON2c2ccccc2)c(OC)c1OC (stereo not given)	hK5 inh 52
COC(=O)c1cc(OC)c(OC)cc1NC(=S)N1CCN(c2ccccn2)CC1	none
COc1ccc(C2=NCCn3cccc32)c(OC)c1	hK5 inh 41
COC(=O)c1nnn(Cc2ccccc2)c1N	none
CCc1ccc(CN(C)CC(=O)Nc2ccc3c(c2)CCC3)cc1	none
CCc1[nH]nc2c1C(C(C)C)C(C#N)=C(N)O2 (stereo not given)	none (no result: Wee1 stabilizer)
COc1ccc(C(C(=O)NC(C)(C)C)N(C(=O)Cn2nnc3ccccc32)c2cccc(C(C)=O)c2)cc1O (stereo not given)	none
CCN(CC)C(=O)CSc1nc2ccccc2c(=O)n1CC	hK5 inh 87.5
O=C1NCCN1C(=O)c1ccccc1F	none
COc1ccc(C(=O)CSc2nnc(CN3CCCC3)n2-c2ccc(F)cc2)c(OC)c1	none
COc1ccc(OC)c(NS(=O)(=O)c2ccc(Br)s2)c1	Wee1 stabilizer 9.0
Cc1ccccc1NC(=O)c1ccc([N+](=O)[O-])o1	Wee1 stabilizer 9.0
CCc1nnc(NC(=O)CCC(=O)N2CCN(CCOc3ccc(C)cc3)CC2)s1	FXIIa inh 42
CCn1c(COc2ccc(OC)cc2)nnc1SCc1nc2ccccc2c(=O)[nH]1	Wee1 stabilizer 9.8
